Measurements from different studies.
Each line is one published result; the experiments were not run side by side.
JAK2: Tyrosine-protein kinase JAK2 (JAK2, Homo sapiens, UniProt O60674)
JAK2 JH1: Tyrosine-protein kinase JAK2, JH1 (JAK2, Homo sapiens, UniProt O60674)

| Structure (SMILES) | target | assay | conditions | endpoint | value |
| --- | --- | --- | --- | --- | --- |
| Cc1sc(C(=O)NC2COC2)cc1-n1cc(NC(=O)Nc2c(F)cccc2Cl)cn1 | JAK2 | enzyme activity, inhibitor | 10 µM | remaining activity | 95% |
| C[C@H]1CCN(c2nccc(-c3cnn4ncccc34)n2)C1 | JAK2 JH1 | cell-free assay | 1 µM | remaining signal | 70% |
| Cc1nn(CC(F)(F)F)cc1Nc1ncc(C2CC2)c(NCCc2c[nH]cn2)n1 | JAK2 | enzyme activity, inhibitor, radiometric | 1 µM | remaining activity | 123% |
| O=C(CSc1nc2nccnc2c(=O)n1CCc1ccccc1)Nc1nccs1 | JAK2 JH1 | enzyme activity, inhibitor | 10 µM | inhibition | 2% |
| NS(=O)(=O)c1cc(NC(=O)C2(c3ccccc3Cl)CC2)ccc1Oc1cccc(Cl)c1 | JAK2 JH1 | cell-free assay, competition with immobilised ligand | 1 µM | remaining binding | 100% |
| Cc1nn(CC(F)(F)F)cc1Nc1ncc(Br)c(NCCCNC(=O)C2CCC2)n1 | JAK2 | enzyme activity, inhibitor, radiometric | 1 µM | remaining activity | 67% |
| c1cnn2ncc(-c3ccnc(N4CCC45COC5)n3)c2c1 | JAK2 JH1 | cell-free assay | 1 µM | remaining signal | 74% |
| FC(F)(F)Oc1cccc(-c2cnc3ccc(-c4ccncc4)nn23)c1 | JAK2 | enzyme activity, inhibitor, radiometric | 5 µM | activity vs control | 72% |
| O=C(NCCCNc1nc(Nc2cccc(NC(=O)N3CCCC3)c2)ncc1I)c1cccs1 | JAK2 | enzyme activity, inhibitor, radiometric | 1 µM | remaining activity | 6% |
| COc1cc2ncnc(Nc3ccc(Oc4ccccc4)cc3C)c2cc1OC | JAK2 | enzyme activity, inhibitor | 1 µM | inhibition | -6% |
| O=C1NC(=O)c2cc(Nc3ccc(F)cc3)c(Nc3ccc(F)cc3)cc21 | JAK2 | cell-free assay | 0.5 µM | remaining signal | 94.6% |
| COc1cc(Nc2cnc(C#N)c(O[C@H](C)CN(C)C)n2)ncc1-c1cnn(C)c1 | JAK2 | enzyme activity, inhibitor, radiometric | 1 µM | remaining activity | 71% |
| Cc1nn(CC(F)(F)F)cc1Nc1ncc(Br)c(NCCc2cnc[nH]2)n1 | JAK2 | enzyme activity, inhibitor, radiometric | 1 µM | remaining activity | 106% |
| CN([C@@H]1CCc2c(CC(=O)O)c3cc(S(C)(=O)=O)ccc3n2C1)S(=O)(=O)c1ccc(F)cc1 | JAK2 JH1 | cell-free assay, competition with immobilised ligand | 1 µM | remaining binding | 100% |
| Cc1ccc(NC(=O)c2ccc(C)c(C(F)(F)F)c2)cc1C#Cc1nn(C2CCC(O)CC2)c2ncnc(N)c12 (stereo not drawn) | JAK2 | cell-free assay | 10 µM | remaining signal | 64% |
| COCCOc1nc(-c2ccc(Cl)nc2)nc2c1CN(C(=O)c1ncn3ccccc13)CC2 | JAK2 JH1 | cell-free assay, competition with immobilised ligand | 0.1 µM | remaining binding | 100% |
| O=C1Nc2ccc(Cl)cc2C1=Cc1cc(Cl)c(O)c(Cl)c1 | JAK2 | cell-free assay | 0.5 µM | remaining signal | 91.1% |

| Structure (SMILES) | target | assay | conditions | endpoint | value |
| --- | --- | --- | --- | --- | --- |
| CS(=O)(=O)c1cc(C2(NC(=O)c3cncc4c3cnn4-c3ccc(F)cc3)CC2)ccn1 | JAK2 JH1 | cell-free assay, competition with immobilised ligand | 1 µM | remaining binding | 100% |
| C=CC(=O)Nc1cc(Nc2nccc(Nc3cc(Cl)c(F)cc3C(C)(C)O)n2)c(OC)cc1N1CC[C@@H](N(C)C)C1 | JAK2 | enzyme activity, inhibitor | 1 µM | inhibition | 2% |
| COc1cc2ncnc(Nc3ccc(Oc4ccccc4)c(C)c3C)c2cc1OC | Tyrosine-protein kinase JAK2, JH1 (JAK2, Homo sapiens, UniProt O60674, V617F) | enzyme activity, inhibitor | 1 µM | inhibition | -4% |
| O=C(NCCCNc1nc(Nc2cccc(NC(=O)N3CCCC3)c2)ncc1Br)C1CCC1 | JAK2 | enzyme activity, inhibitor, radiometric | 1 µM | remaining activity | 10% |
| Nc1nc(Nc2ccc(S(N)(=O)=O)cc2)nn1C(=O)c1c(F)cccc1F | JAK2 | cell-free assay | 0.5 µM | remaining signal | 19.2% |
| Cc1c[nH]c2nccc(Oc3c(F)cc(Nc4cc(Cl)nc(N)n4)cc3F)c12 | JAK2 JH1 | cell-free assay, competition with immobilised ligand | 0.1 µM | remaining binding | 75% |
| Cc1nn(CC(F)(F)F)cc1Nc1nccc(NCc2ccc(S(N)(=O)=O)cc2)n1 | JAK2 | enzyme activity, inhibitor, radiometric | 1 µM | remaining activity | 95% |
| CO[C@@H](C)c1c(Nc2ccc([C@@H](N(C)C(=O)C3CCS(=O)(=O)CC3)C(F)(F)F)cc2)cnc2cc(Cl)nn12 | JAK2 JH1 | cell-free assay, competition with immobilised ligand | 1 µM | remaining binding | 98% |
| CCOc1cc(-c2nncn2C)ccc1Nc1ncc2cc(C)nc(NCC(C)(C)C)c2n1 | JAK2 | enzyme activity, inhibitor, FRET | 1 µM | inhibition | < 15% |
| O=C(NCCCC1CCCCC1)c1ccc(CNC(=O)c2cnn(-c3ccccc3)c2C(F)(F)F)cc1 | JAK2 JH1 | cell-free assay, competition with immobilised ligand | 0.1 µM | remaining binding | 100% |
| Cc1ccc(Nc2nccc(N(C)c3ccc4c(C)n(C)nc4c3)n2)cc1S(N)(=O)=O | JAK2 | enzyme activity, inhibitor | 10 µM | inhibition | 36% |
| CCS(=O)(=O)c1cc2cc(C[C@](O)(CC(C)(C)c3ccc(F)cc3C(N)=O)C(F)(F)F)[nH]c2cn1 | JAK2 JH1 | cell-free assay, competition with immobilised ligand | 1 µM | remaining binding | 53% |
| CS(=O)(=O)Nc1cccc(-c2csc(NC(=O)CSc3nc4nccnc4c(=O)n3CCc3ccccc3)n2)c1 | JAK2 | enzyme activity, inhibitor | 10 µM | inhibition | -7% |
| CNC(=O)c1cc(Oc2ccc(NC(=O)Nc3ccc(Cl)c(C(F)(F)F)c3)cc2)ccn1 | JAK2 | cell-free assay | 0.5 µM | remaining signal | 98.2% |
| CCCS(=O)(=O)Nc1ccc(F)c(C(=O)c2c[nH]c3ncc(-c4ccc(Cl)cc4)cc23)c1F | JAK2 JH1 | enzyme activity, inhibitor | 1 µM | inhibition | < 10% |
| Cc1nn(CC(F)(F)F)cc1Nc1ncc(C2CC2)c(NCCCNC(=O)C2CCC2)n1 | JAK2 | enzyme activity, inhibitor, radiometric | 1 µM | remaining activity | 99% |
